# C2C12 statin: suppressors of simvastatin-induced myotoxicity in C2C12 myotubes; ATP luminescence, 48 h; scaled: DMSO 0, geranylgeraniol control 100; rescue of ATP level, % at 7.49 µM; actives 0.78% (n = 330,000); AID 602340;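 active means mean ATP rescue above about 67%, or every replicate alone reaching that limit, limit read from the data, passing the limit was not always enough; inconclusive means no clear call, values can overlap the other calls; inactive means mean under the limit and some replicate under it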;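 further: myotubes were challenged with 10 µM simvastatin during compound exposure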
# E-sel inducer: E-selectin induction on HUVECs; HUVEC E-selectin immunofluorescence imaging; normalized: neutral wells 0, TNF-alpha wells 100; activation, % at 7.58 µM; actives 0.37% (n = 260,000); AID 686992;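 active means mean E-selectin-positive cell signal at least 10% of the positive control, reached in at least 60% of replicates, without over 20% cell loss; inconclusive means no rule given, readout overlaps actives, possibly toxicity-flagged; inactive means the rest, including those meeting only one limit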
# Target sequence (P16581 whole entry, looked up): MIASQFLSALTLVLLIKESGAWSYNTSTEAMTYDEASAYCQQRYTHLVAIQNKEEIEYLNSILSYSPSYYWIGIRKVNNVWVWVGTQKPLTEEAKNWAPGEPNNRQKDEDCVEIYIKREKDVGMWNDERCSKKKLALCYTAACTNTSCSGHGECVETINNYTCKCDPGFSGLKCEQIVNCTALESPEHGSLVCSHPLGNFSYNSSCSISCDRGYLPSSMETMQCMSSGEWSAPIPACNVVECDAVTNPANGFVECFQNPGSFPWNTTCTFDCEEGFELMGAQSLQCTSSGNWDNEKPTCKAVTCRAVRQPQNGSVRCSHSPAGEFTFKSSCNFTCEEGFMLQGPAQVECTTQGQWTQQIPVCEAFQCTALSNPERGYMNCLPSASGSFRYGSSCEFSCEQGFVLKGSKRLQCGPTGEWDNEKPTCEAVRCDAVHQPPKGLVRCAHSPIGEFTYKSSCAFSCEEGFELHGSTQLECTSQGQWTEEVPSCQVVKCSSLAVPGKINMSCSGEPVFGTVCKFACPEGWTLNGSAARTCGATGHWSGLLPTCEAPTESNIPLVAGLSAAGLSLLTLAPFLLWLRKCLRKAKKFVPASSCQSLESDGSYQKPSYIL
#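 Test system: HUVEC; input: 3,000 HUVEC/well; measured by: immunofluorescence imaging; read-out: % PE-positive cells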
# DENV2 CPE rescue: DENV2-induced cell death inhibition. CPE inhibition, % at 9.99 µM. actives 1.7% (n = 350,000). DENV2-infected cells, cytopathic effect rescue, plate reader; in the data active means CPE inhibition above about 20%, passing the limit was not always enough; inconclusive means no clear call, values can overlap the other calls; tested in BHK-21 cells
# Numbers stand for hits; . = inactive; ? = inconclusive; / = not tested or not shown; ! = not confirmed by another sample. This is a sample that favours compounds with a hit; in the whole collection about 2.2% have one here.
SMILES,C2C12 statin,E-sel inducer,DENV2 CPE rescue
C[C@H](NC(=O)c1[nH]cnc1C(=O)Nc1ccccc1)C(=O)OC(C)(C)C,.,.,.
COc1ccccc1NC(=O)N1CC[C@@H]2[C@H]1c1cc(-c3ccc(F)cc3)ccc1N(C)[C@H]2CO,.,.,.
COCC#Cc1ccc2c(c1)O[C@@H](CN(C)Cc1ccncc1)[C@@H](C)CN([C@H](C)CO)S2(=O)=O,.,.,.
CC[C@H]1c2[nH]c3ccccc3c2C[C@H]2C(=O)N(c3ccc(F)cc3)C(=O)N21,.,/,56.7
O=C(Cc1cccc(NC(=O)C2CCCN(C(=O)C3CCCCC3)C2)c1)Nc1ccc(C(=O)N2CCOCC2)cc1 (centres undefined),.,.,24
N#C[C@@H]1[C@H](c2ccc(-c3cccc(F)c3)cc2)[C@@H](CO)N1c1nc(-c2ccccc2)cs1,/,.,.
Cc1noc(C)c1S(=O)(=O)Nc1ccc2c(c1)CC(=O)N([C@H](C)CO)C[C@H](C)[C@H](CN(C)Cc1ccc(C(=O)O)cc1)O2,.,.,.
C[C@@H]1CCCCO[C@H](CN(C)S(=O)(=O)c2ccc(F)cc2)[C@@H](C)CN([C@H](C)CO)C(=O)c2cc(NS(C)(=O)=O)ccc2O1,.,.,.
CC(=O)c1cccc(NC(=O)c2ccc(OC3CSC3)cc2)c1,/,.,.
Cc1cccc(NC(=O)c2nc[nH]c2C(=O)NCCCNC(=O)c2[nH]cnc2C(=O)Nc2cccc(C)c2)c1,.,.,45
O=C(O)c1ccccc1SCc1cn2cc(Cl)ccc2n1,/,/,.
C[C@@H]1CN([C@@H](C)CO)S(=O)(=O)c2ccc(C3=CCCCC3)cc2O[C@@H]1CN(C)C(=O)Nc1ccc2c(c1)OCO2,.,.,.
O=C(C[N+]1(CC#Cc2ccccc2)CCCCC1)c1ccc(Cl)cc1,/,.,.
C[C@@H]1CCCCO[C@H](CN(C)C(=O)Cc2ccccc2)[C@H](C)CN([C@@H](C)CO)C(=O)c2cc(NC(=O)CCC(F)(F)F)ccc2O1,.,/,?
CO[C@H]1CN(C)C(=O)c2cc(NS(=O)(=O)c3ccccc3)ccc2OC[C@@H](C)N(C)C[C@@H]1C,.,.,/
O=C(C[C@@H]1CC[C@@H]2[C@H](COC[C@H](O)CN2S(=O)(=O)c2ccc(Cl)cc2)O1)NCCN1CCCC1,.,.,.
C[C@@H]1CCCCO[C@@H](CN(C)CC2CCCCC2)[C@@H](C)CN([C@@H](C)CO)C(=O)c2cc(NC(=O)Nc3ccccc3)ccc2O1,/,.,.
CC/C(=N\O)c1ccc(O)c(OC)c1,.,/,/
C[C@@H]1CCCCO[C@@H](CN(C)C(=O)Nc2ccccc2)[C@H](C)CN([C@@H](C)CO)C(=O)c2cc(NS(=O)(=O)c3cccs3)ccc2O1,/,/,.
CCOC(=O)c1ccc(NC(=O)c2nc[nH]c2C(=O)NC[C@H](C)O)cc1,.,/,80
O=C(C1CCCC1)N1C[C@@H]2N[C@H](C1)C2c1ccc(-c2cccc(F)c2)cc1 (some centres undefined),/,.,47!
C[C@H](NC(=O)N(C)C[C@H]1OCc2ccccc2-c2c(n(C)c3ccccc23)C(=O)N([C@H](C)CO)C[C@H]1C)c1ccccc1,/,/,32
Cc1noc(C)c1S(=O)(=O)N(C)C[C@@H]1Oc2ccc(NC(=O)CCCCCC(=O)Nc3ccccc3N)cc2CC(=O)N([C@@H](C)CO)C[C@@H]1C,/,.,29
C[C@@H]1CN([C@@H](C)CO)C(=O)Cc2cc(NS(=O)(=O)c3ccccc3)ccc2O[C@H]1CN(C)S(=O)(=O)c1ccccc1,.,.,.
COC(=O)C1=C(C)N(Cc2ccccc2)C(=NCCN2CCOCC2)N[C@H]1CCc1ccccc1,.,.,44.0
SMILES,C2C12 statin,E-sel inducer,DENV2 CPE rescue
COC(=O)c1c(-c2ccc(OC)cc2)sc2cc3c(cc12)OCO3,.,/,20
CCCC(=O)Nc1ccc2c(c1)OC[C@@H](C)N(CCc1ccccc1)C[C@H](C)[C@H](OC)CN(C)C2=O,.,.,/
CN1CCN(C(=O)C[C@H]2CC[C@@H]3[C@H](COC[C@@H](O)CN3CC3CCOCC3)O2)CC1,.,.,.
C[C@@H]1CN([C@@H](C)CO)C(=O)c2cc(NS(=O)(=O)c3ccc(Cl)cc3)ccc2O[C@@H](C)CCCCO[C@@H]1CN(C)CC1CCCCC1,/,.,.
Cc1ccc(NC(=O)CC(=O)Nc2ccc(C)c(C)c2)cc1C,.,.,.
O=C(N[C@H]1CC[C@@H](CCNS(=O)(=O)c2ccc(Cl)cc2)O[C@H]1CO)c1cnccn1,.,.,.
Cc1noc(C)c1NC(=O)Nc1ccc2c(c1)C(=O)N([C@H](C)CO)C[C@@H](C)[C@@H](CN(C)C(=O)Nc1ccc3c(c1)OCO3)O2,.,.,.
C[C@@H]1CN([C@@H](C)CO)C(=O)c2cccc(NS(=O)(=O)c3cccs3)c2O[C@@H]1CN(C)S(=O)(=O)c1ccc(Cl)cc1,?,.,.
CCCNC(=O)N1CC2(CN(Cc3cccnc3)C2)c2c(n(C)c3cc(OC)ccc23)[C@H]1CO,/,.,.
C[C@H]1CN([C@@H](C)CO)C(=O)CCCn2cc(nn2)CO[C@@H]1CN(C)Cc1ccc2c(c1)OCO2,.,.,.
CN1C(=O)c2cc(NC(=O)NC3CCCC3)ccc2OC[C@@H]2O[C@@H](CC(=O)NC3CCC3)CC[C@@H]21,.,.,.
CN1C(=O)c2cc(NC(=O)Nc3ccccc3F)ccc2OC[C@H]2O[C@H](CC(=O)O)CC[C@H]21,.,.,.
CO[C@@H]1CN(C)C(=O)c2ccc(NS(C)(=O)=O)cc2OC[C@@H](C)N(C(=O)c2ccc3c(c2)OCO3)C[C@@H]1C,.,.,/
CCCN1C[C@H](C)[C@H](OC)CN(C)C(=O)c2ccc(NC(=O)CC(F)(F)F)cc2OC[C@@H]1C,/,.,33.5
COc1ccccc1NC(=O)N[C@H]1C=C[C@H](CC(=O)N[C@H](C)c2ccccc2)O[C@H]1CO,.,.,.
CC(C)C#Cc1ccc2c(c1)O[C@H](CN(C)C(=O)c1ccccn1)[C@H](C)CN([C@H](C)CO)S2(=O)=O,.,.,.
CCC(=O)N(C)C[C@H]1Oc2ncc(-c3ccccc3F)cc2C(=O)N([C@@H](C)CO)C[C@H]1C,.,.,.
CNC(=O)c1[nH]cnc1C(=O)Nc1ccc(C)cc1,.,.,.
CCCNC(=O)N1CC2(CN(S(=O)(=O)CC)C2)c2c([nH]c3cc(OC)ccc23)[C@@H]1CO,/,.,.
Cc1cc(C(=O)Nc2cccc3c2O[C@@H](CN(C)S(=O)(=O)c2ccc(F)cc2)[C@H](C)CN([C@H](C)CO)C3=O)n(C)n1,/,.,.
Cc1ccc(S(=O)(=O)Nc2ccc3c(c2)C(=O)N([C@@H](C)CO)C[C@H](C)[C@H](CN(C)S(C)(=O)=O)OCCCC[C@@H](C)O3)cc1,/,.,.
COc1ccc(C#Cc2cnc3c(c2)C(=O)N([C@@H](C)CO)C[C@H](C)[C@H](CN(C)CC2CCCC2)O3)cc1,.,.,37
CCCCCCCCN1C(=O)[C@H](CC(=O)NCC23CC4CC(CC(C4)C2)C3)C[C@@]2(C(=O)OCC)CCCC=C12,/,/,20.1
CCO[C@H]1OC(C(=O)NC2CC2)=C[C@@H](C2CCCCC2)[C@@H]1CCCO,.,.,23
C[C@H](CO)N1C[C@H](C)[C@@H](CN(C)CC2CCCCC2)Oc2ccc(NC(=O)Nc3ccc(F)cc3)cc2C1=O,.,.,27
CS(=O)(=O)N1CCc2cc(S(=O)(=O)NCCNS(=O)(=O)c3ccc4c(c3)CCN4S(C)(=O)=O)ccc21,.,53,.

# Bioassay records from PubChem.
